Results reported in ChEMBL document CHEMBL1148104, “New sugar-mimic alkaloids from the pods of Angylocalyx pynaertii” (J Nat Prod, 2002).

Legend:
[1] = Inhibition of rice alpha-glucosidase assessed as glucose release by Glucose B-test; design: species or system Oryza sativa
Procedure, shortened: (§1)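 Disaccharide substrate suited to each enzyme, at that enzyme's optimum pH. Released D-glucose was measured colorimetrically with the Glucose B-test.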

[2] = Inhibition of yeast alpha-glucosidase assessed as p-nitrophenol release by spectrophotometrically; design: species or system Saccharomyces cerevisiae
Procedure, shortened: (§2)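 Assayed with the appropriate p-nitrophenyl glycoside substrate at each enzyme's optimum pH.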

[3] = Inhibition of rat epididymis alpha-mannosidase assessed as p-nitrophenol release by spectrophotometrically
Beta-mannosidase = biological target: T1, Beta-mannosidase (Rattus norvegicus, UniProt Q4FZV0); assay: Inhibition of rat epididymis beta-mannosidase assessed as p-nitrophenol release by spectrophotometrically
T1 sequence (Q4FZV0 whole entry): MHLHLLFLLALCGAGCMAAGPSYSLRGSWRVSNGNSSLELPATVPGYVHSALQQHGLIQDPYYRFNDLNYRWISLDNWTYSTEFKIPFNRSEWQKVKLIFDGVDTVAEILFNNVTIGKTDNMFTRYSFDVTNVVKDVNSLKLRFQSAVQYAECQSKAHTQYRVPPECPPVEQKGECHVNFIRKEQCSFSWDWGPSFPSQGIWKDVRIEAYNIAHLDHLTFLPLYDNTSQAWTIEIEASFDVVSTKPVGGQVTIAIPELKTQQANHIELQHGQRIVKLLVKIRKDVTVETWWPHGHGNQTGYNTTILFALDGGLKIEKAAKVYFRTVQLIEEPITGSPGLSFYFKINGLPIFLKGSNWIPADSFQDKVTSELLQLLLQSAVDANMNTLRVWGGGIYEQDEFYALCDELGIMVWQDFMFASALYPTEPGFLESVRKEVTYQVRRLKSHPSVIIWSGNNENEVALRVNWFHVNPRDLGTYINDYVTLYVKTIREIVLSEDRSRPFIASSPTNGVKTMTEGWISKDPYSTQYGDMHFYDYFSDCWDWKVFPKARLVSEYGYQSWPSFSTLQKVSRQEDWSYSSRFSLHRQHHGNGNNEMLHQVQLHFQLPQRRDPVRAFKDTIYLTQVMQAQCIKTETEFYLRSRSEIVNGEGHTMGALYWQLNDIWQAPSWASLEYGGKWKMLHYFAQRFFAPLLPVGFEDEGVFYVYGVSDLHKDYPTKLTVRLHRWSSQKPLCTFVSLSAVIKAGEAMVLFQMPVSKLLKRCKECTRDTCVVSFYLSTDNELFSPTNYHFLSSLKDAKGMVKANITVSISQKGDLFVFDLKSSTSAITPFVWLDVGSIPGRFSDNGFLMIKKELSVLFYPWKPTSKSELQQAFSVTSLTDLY

[4] = biological target: Alpha-galactosidase (Coffea arabica) (UniProt Q42656); assay: Inhibition of coffee bean alpha-galactosidase assessed as p-nitrophenol release at 1000 uM by spectrophotometrically; procedure, shortened: as §2
Alpha-galactosidase (Coffea arabica), sequence (Q42656 16-378 limits assumed): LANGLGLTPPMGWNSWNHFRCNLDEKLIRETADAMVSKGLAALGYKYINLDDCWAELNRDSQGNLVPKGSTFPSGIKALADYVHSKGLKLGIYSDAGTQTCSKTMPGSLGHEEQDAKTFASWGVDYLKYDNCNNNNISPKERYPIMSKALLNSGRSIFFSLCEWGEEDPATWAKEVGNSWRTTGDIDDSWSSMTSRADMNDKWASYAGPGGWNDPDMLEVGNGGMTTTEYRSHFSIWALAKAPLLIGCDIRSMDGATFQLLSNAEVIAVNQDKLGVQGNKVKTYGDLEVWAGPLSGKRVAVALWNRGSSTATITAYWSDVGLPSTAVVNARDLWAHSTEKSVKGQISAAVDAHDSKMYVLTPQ

[5] = biological target: T2, Beta-galactosidase (Bos taurus) (UniProt Q58D55); assay: Inhibition of bovine liver beta-galactosidase assessed as p-nitrophenol release at 1000 uM by spectrophotometrically; procedure, shortened: as §2
T2 sequence (whole entry): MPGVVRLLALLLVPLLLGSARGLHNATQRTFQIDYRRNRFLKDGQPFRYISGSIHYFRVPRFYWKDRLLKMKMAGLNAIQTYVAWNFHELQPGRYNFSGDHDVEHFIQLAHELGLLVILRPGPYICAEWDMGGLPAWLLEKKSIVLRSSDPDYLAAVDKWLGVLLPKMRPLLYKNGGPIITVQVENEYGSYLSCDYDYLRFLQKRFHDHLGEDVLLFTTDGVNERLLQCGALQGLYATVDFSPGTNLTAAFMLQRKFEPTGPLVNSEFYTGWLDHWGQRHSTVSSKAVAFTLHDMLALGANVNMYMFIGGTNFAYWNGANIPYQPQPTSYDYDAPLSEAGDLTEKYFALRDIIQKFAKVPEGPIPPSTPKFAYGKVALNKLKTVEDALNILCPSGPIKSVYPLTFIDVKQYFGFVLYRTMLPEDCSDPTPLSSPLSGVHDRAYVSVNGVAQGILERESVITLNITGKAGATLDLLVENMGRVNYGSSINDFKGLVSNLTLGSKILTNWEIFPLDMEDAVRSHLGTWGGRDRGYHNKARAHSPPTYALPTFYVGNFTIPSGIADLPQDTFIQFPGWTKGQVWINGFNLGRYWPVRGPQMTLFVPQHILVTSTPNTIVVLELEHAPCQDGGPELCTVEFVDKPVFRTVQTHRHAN

[6] = biological target: T3, Tissue alpha-L-fucosidase (Bos taurus) (UniProt Q2KIM0); assay: Inhibition of bovine epididymis alpha-L-fucosidase assessed as p-nitrophenol release at 1000 uM by spectrophotometrically; procedure, shortened: as §2
T3 sequence (whole entry): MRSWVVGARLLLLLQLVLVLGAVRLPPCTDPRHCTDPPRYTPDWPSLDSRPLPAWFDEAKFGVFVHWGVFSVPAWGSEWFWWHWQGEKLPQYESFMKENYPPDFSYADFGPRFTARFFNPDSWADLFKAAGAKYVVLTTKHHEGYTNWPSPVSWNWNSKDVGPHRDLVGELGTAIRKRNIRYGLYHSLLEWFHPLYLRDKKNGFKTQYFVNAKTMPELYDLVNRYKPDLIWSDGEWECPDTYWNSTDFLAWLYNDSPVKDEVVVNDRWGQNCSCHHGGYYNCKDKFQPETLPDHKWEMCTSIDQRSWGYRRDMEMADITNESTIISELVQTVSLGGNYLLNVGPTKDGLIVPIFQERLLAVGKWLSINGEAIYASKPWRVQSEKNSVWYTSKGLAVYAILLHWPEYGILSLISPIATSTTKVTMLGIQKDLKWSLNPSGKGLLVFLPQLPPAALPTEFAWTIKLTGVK

[7] = Inhibition of Aspergillus niger amyloglucosidase assessed as glucose release by Glucose B-test; procedure, shortened: as §1
Uncharacterized protein = biological target: T4, Uncharacterized protein (Sus scrofa, UniProt I3LIR5); assay: Inhibition of pig kidney trehalase assessed as p-nitrophenol release by spectrophotometrically
T4 sequence (I3LIR5 whole entry): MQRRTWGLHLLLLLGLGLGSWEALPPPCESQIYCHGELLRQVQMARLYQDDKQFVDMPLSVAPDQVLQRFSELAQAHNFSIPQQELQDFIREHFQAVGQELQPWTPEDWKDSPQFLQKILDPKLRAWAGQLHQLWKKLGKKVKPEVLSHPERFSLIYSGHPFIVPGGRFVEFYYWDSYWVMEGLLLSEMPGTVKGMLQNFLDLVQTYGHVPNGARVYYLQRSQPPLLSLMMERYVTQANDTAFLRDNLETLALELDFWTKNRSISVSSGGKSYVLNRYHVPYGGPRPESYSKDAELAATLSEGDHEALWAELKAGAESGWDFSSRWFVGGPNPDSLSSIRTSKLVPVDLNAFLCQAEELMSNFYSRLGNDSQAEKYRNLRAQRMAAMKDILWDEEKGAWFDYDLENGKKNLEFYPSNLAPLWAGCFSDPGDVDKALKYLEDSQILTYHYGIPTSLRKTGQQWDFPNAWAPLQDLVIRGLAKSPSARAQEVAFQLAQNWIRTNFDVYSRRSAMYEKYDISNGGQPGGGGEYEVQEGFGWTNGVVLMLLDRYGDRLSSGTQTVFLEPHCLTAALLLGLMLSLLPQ

Alpha-glucosidase MAL62 = Alpha-glucosidase MAL62 (Saccharomyces cerevisiae, UniProt P07265); assay: Inhibition of yeast maltase alpha-glucosidase assessed as glucose release by Glucose B-test
Alpha-glucosidase MAL62, sequence (P07265 whole entry): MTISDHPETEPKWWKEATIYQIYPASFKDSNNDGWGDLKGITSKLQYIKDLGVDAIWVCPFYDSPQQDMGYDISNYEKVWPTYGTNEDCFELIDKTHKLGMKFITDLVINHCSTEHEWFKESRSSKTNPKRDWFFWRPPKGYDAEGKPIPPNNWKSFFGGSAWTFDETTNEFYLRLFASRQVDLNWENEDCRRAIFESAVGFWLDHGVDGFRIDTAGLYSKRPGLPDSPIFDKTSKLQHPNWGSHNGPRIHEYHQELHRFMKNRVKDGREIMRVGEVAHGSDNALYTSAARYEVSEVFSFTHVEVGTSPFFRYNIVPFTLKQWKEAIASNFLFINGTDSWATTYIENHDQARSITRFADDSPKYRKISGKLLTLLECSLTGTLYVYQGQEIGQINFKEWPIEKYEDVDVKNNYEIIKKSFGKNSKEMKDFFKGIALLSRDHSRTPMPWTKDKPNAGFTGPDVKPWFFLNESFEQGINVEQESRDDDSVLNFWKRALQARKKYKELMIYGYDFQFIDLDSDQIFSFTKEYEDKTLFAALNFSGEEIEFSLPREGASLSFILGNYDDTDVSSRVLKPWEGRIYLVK

[8] = Inhibition of yeast isomaltase alpha-glucosidase assessed as glucose release by Glucose B-test
[9] = biological target: Alpha-glucosidase MAL62 (Saccharomyces cerevisiae) (UniProt P07265); assay: Inhibition of yeast maltase alpha-glucosidase assessed as glucose release at 1000 uM by Glucose B-test
Alpha-glucosidase MAL62 (Saccharomyces cerevisiae), sequence (P07265 whole entry): as above

Saccharomyces cerevisiae [10] = assay: Inhibition of yeast isomaltase alpha-glucosidase assessed as glucose release at 1000 uM by Glucose B-test
Oryza sativa = assay: Inhibition of rice alpha-glucosidase assessed as glucose release at 1000 uM by Glucose B-test; procedure, shortened: as §1
[11] = biological target: Lysosomal alpha-glucosidase (Rattus norvegicus) (UniProt Q6P7A9); assay: Inhibition of rat intestinal maltase assessed as glucose release at 1000 uM by Glucose B-test
Lysosomal alpha-glucosidase (Rattus norvegicus), sequence (Q6P7A9 whole entry): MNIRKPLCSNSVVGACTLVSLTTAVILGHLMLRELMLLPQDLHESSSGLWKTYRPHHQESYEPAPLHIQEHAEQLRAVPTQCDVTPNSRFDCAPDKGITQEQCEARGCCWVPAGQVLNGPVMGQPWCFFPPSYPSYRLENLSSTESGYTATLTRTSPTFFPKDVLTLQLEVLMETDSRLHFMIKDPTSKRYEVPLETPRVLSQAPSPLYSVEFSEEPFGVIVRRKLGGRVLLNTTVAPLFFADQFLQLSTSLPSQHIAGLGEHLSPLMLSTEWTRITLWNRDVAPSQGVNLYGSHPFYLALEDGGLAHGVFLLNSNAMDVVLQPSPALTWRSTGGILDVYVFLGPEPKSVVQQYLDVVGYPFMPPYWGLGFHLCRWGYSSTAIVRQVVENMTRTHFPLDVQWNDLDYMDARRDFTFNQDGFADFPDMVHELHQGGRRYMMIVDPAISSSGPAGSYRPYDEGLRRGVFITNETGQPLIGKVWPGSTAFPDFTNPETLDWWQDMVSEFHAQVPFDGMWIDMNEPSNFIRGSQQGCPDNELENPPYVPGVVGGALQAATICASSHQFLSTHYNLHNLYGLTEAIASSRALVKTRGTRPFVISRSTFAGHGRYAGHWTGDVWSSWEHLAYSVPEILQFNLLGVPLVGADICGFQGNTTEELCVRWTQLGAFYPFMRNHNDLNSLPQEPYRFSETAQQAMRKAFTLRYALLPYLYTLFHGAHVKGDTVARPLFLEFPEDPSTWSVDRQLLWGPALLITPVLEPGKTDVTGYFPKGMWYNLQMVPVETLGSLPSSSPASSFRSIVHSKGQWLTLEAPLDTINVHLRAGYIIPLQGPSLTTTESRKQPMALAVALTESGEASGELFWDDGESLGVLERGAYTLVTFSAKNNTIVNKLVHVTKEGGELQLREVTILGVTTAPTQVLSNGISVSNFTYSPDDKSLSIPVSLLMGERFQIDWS
Procedure, shortened: (§3)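 Enzyme source was brush border membranes prepared from rat small intestine. Maltase, sucrase and isomaltase activities were read with the matching disaccharide substrate at each enzyme's optimum pH, and liberated D-glucose was quantified colorimetrically by Glucose B-test.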

[12] = biological target: T5, Sucrase-isomaltase, intestinal (Rattus norvegicus, UniProt P23739); assay: Inhibition of rat intestinal sucrase assessed as glucose release by Glucose B-test
T5 sequence (P23739 1-1013 limits assumed): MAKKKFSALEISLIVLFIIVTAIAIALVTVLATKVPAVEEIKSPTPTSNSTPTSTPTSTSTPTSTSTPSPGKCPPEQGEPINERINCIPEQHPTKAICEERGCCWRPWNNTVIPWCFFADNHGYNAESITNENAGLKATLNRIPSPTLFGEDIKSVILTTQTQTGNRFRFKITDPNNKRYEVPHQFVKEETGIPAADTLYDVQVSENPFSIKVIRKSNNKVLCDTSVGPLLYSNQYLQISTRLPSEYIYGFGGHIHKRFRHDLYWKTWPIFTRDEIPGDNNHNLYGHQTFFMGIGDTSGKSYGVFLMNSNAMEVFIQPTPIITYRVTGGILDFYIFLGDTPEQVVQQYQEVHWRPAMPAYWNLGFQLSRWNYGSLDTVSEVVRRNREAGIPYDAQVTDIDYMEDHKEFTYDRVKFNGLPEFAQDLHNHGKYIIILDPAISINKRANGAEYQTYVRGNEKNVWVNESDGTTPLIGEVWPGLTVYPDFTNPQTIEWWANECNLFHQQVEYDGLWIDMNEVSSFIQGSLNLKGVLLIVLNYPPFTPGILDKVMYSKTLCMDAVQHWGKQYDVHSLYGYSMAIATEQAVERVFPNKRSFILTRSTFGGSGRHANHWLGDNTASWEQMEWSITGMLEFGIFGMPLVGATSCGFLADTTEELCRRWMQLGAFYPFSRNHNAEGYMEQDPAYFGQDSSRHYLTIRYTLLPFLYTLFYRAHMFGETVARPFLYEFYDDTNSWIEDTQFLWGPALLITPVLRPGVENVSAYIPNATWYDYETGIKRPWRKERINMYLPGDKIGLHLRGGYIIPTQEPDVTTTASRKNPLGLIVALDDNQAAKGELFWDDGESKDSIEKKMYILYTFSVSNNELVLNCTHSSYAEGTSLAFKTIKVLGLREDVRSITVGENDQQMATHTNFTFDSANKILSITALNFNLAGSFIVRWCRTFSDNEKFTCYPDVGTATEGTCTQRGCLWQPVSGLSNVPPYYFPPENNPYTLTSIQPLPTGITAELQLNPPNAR
T5 sequence (P23739 1014-1841 limits assumed): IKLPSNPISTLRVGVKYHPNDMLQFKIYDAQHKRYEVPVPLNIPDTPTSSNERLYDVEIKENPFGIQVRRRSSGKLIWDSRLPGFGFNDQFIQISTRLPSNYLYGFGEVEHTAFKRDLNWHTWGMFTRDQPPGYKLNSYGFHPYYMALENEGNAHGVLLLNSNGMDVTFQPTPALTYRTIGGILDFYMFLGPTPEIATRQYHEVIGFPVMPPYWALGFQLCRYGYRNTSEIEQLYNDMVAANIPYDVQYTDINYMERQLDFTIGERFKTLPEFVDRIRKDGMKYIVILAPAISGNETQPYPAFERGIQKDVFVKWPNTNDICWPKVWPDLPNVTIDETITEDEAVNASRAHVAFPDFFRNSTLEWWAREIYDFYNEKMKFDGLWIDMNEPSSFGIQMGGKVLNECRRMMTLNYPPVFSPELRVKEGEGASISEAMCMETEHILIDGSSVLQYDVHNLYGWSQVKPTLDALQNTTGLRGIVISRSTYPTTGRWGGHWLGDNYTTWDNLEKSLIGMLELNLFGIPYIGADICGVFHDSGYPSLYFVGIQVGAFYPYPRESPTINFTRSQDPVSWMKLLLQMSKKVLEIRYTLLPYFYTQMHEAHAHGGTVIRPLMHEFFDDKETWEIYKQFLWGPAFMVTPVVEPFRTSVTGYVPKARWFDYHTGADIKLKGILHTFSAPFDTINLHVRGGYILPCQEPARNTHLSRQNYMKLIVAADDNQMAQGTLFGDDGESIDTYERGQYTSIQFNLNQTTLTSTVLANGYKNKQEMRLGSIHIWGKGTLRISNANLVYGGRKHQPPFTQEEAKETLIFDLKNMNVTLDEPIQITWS

[13] = biological target: T5, Sucrase-isomaltase, intestinal; assay: Inhibition of rat intestinal isomaltase assessed as glucose release by Glucose B-test
Rattus norvegicus = organism: Rattus norvegicus; assay: Inhibition of rat epididymis alpha-mannosidase assessed as p-nitrophenol release at 1000 uM by spectrophotometrically
[14] = biological target: T6, Beta-mannosidase (Rattus norvegicus) (UniProt Q4FZV0); assay: Inhibition of rat epididymis beta-mannosidase assessed as p-nitrophenol release at 1000 uM by spectrophotometrically
T6 sequence (whole entry): T1 sequence (Q4FZV0 whole entry)

Alpha-galactosidase = Alpha-galactosidase (Coffea arabica, UniProt Q42656); assay: Inhibition of coffee bean alpha-galactosidase assessed as p-nitrophenol release by spectrophotometrically; procedure, shortened: as §2
Alpha-galactosidase, sequence (Q42656 whole entry): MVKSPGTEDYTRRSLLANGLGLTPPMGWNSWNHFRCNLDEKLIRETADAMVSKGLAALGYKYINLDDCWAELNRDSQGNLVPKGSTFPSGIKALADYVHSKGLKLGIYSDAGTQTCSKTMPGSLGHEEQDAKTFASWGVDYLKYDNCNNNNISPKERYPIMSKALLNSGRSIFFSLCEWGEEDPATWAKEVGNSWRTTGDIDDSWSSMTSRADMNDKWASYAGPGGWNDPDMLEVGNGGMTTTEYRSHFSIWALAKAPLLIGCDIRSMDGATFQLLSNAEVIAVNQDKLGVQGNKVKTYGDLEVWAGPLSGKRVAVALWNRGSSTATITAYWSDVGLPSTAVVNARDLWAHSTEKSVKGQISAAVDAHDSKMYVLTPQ

[15] = biological target: T7, Uncharacterized protein (Sus scrofa) (UniProt I3LIR5); assay: Inhibition of pig kidney trehalase assessed as p-nitrophenol release at 1000 uM by spectrophotometrically
T7 sequence (whole entry): T4 sequence (I3LIR5 whole entry)

Beta-galactosidase = biological target: T8, Beta-galactosidase (Bos taurus, UniProt Q58D55); assay: Inhibition of bovine liver beta-galactosidase assessed as p-nitrophenol release by spectrophotometrically; procedure, shortened: as §2
T8 sequence (Q58D55 whole entry): T2 sequence (whole entry)

Saccharomyces cerevisiae [16] = assay: Inhibition of yeast alpha-glucosidase assessed as p-nitrophenol release at 1000 uM by spectrophotometrically; procedure, shortened: as §2
[17] = biological target: Sucrase-isomaltase, intestinal (Rattus norvegicus) (UniProt P23739); assay: Inhibition of rat intestinal sucrase assessed as glucose release at 1000 uM by Glucose B-test; procedure, shortened: as §3
Sucrase-isomaltase, intestinal (Rattus norvegicus), sequence (P23739 1-1013 limits assumed): as the sequence (P23739 1-1013 limits assumed) above
Sucrase-isomaltase, intestinal (Rattus norvegicus), sequence (P23739 1014-1841 limits assumed): as the sequence (P23739 1014-1841 limits assumed) above

[18] = biological target: Sucrase-isomaltase, intestinal (Rattus norvegicus) (UniProt P23739); assay: Inhibition of rat intestinal isomaltase assessed as glucose release at 1000 uM by Glucose B-test; procedure, shortened: as §3
[19] = biological target: T9, Tissue alpha-L-fucosidase (Bos taurus, UniProt Q2KIM0); assay: Inhibition of bovine epididymis alpha-L-fucosidase assessed as p-nitrophenol release by spectrophotometrically; procedure, shortened: as §2
T9 sequence (Q2KIM0 whole entry): T3 sequence (whole entry)

Aspergillus niger = assay: Inhibition of Aspergillus niger amyloglucosidase assessed as glucose release at 1000 uM by Glucose B-test; procedure, shortened: as §1

IC50 [2]	inhibition [4]	inhibition [5]	inhibition [6]	IC50 [7]	IC50 (Uncharacterized protein)	IC50 (Alpha-glucosidase MAL62)	IC50 [8]	inhibition [11]	inhibition (Rattus norvegicus)	SMILES	further results
1.2 µM	< 50%	< 50%	< 50%	400 µM	2.5 µM	0.84 µM	0.11 µM	–	–	OC[C@H]1NC[C@@H](O)[C@@H]1O	IC50 [1]: 120 µM; IC50 [3]: 150 µM; IC50 (Beta-mannosidase): 290 µM
–	–	–	–	–	41 µM	110 µM	42 µM	–	–	OC[C@H]1NC[C@H](O)[C@@H](O)[C@@H]1O [DUVOGLUSTAT]	–
–	–	–	–	–	–	2 µM	–	–	–	OC[C@H]1N[C@H](CO)[C@@H](O)[C@@H]1O	–
–	–	–	–	–	700 µM	–	–	–	–	OCCN1C[C@H](O)[C@@H](O)[C@H](O)[C@H]1CO [MIGLITOL]	inhibition [9]: < 50%; inhibition (Saccharomyces cerevisiae [10]): < 50%
290 µM	–	< 50%	< 50%	620 µM	–	78 µM	12 µM	< 50%	< 50%	OCCN1C[C@@H](O)[C@H](O)[C@H]1CO	inhibition (Oryza sativa): < 50%; IC50 [12]: 250 µM; IC50 [13]: 84 µM; inhibition [14]: < 50%; IC50 (Alpha-galactosidase): 700 µM; inhibition [15]: < 50%
230 µM	< 50%	–	< 50%	1000 µM	–	–	–	< 50%	< 50%	OC[C@H]1NC[C@H](O)[C@@H]1O [IMINORIBITOL]	IC50 [1]: 1000 µM; IC50 (Beta-mannosidase): 18 µM; IC50 (Beta-galactosidase): 380 µM
–	< 50%	< 50%	–	–	–	–	–	< 50%	< 50%	C[C@H]1N[C@@H](CO)[C@@H](O)[C@H]1O	inhibition (Oryza sativa): < 50%; inhibition (Saccharomyces cerevisiae [16]): < 50%; inhibition [17]: < 50%; inhibition [18]: < 50%; inhibition [14]: < 50%; IC50 [19]: 35 µM; inhibition (Aspergillus niger): < 50%
